From PubChem BioAssay
This is a sample that favours compounds with a hit; in the whole collection about 1.2% have one here.
HCV NS3 hel inh: inhibitors of HCV NS3 helicase, primary screen, biochemical, Cy5 molecular beacon fluorescence; Hepatitis C virus NS3 helicase; NS3 helicase DNA unwinding; inhibition, % at 10.9 µM; 290,000 compounds, 0.56% hits; AID 1800, 2009;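 active = inhibition above the mean of all tested compounds plus 3 SD, set per campaign, cut at about 35% in these data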;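 also: 0% = DMSO wells and 100% = thioflavine S control wells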
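System: NS3 helicase fragment of HCV / Schedule: 1 h at 25 °C / Control set: DMSO alone as 0% and 110 µM thioflavine S as 100% / Reagent: Cy5/quencher beacon DNA duplex and ATP to start / Technique: Cy5 fluorescence / Replication: singlicate / Evaluation: % inhibition of end-to-start signal ratio versus controls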
ZTA counter: ZTA (EBV) inhibition in EBNA-1 counter-screen | P03206 | ZTA-DNA binding, fluorescence polarization | inhibition, % at 11 µM | 320,000 compounds, 0.15% hits; in the data active = inhibition above about 33%
Target sequence (P03206 whole entry, looked up): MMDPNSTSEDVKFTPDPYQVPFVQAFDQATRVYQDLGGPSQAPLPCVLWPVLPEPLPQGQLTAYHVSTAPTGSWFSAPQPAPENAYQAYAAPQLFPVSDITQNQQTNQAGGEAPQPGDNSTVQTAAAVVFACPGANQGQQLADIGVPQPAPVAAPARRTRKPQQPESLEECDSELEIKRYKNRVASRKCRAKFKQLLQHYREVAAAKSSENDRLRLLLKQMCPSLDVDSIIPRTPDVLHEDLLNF
EBNA-1 inh: EBNA-1 DNA-binding inhibitors, primary screen, biochemical, fluorescence polarization; 300,000 compounds, 0.34% hits; inhibition, % at 14.8 µM; in the data active = inhibition above about 28%
HCV core dimer: inhibitors of HCV core protein dimerization, primary screen, biochemical, TR-FRET, high-throughput | TR-FRET GST/Flag-core106 dimerization, 1536-well | inhibition, % at 5 µM | 300,000 compounds, 0.33% hits | AID 1899, 2009;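 active = inhibition above the mean of all tested compounds plus 3 SD, set per screening campaign, cut at about 45% in these data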
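test system = GST/Flag-tagged HCV core106 proteins | probe or stimulus = Eu donor and XL665 acceptor anti-tag antibodies | times = compound-protein-antibody incubation 4 h at 22.5 °C | signal = TR-FRET, excitation 340 nm, emission 617 and 671 nm | measure = percent inhibition of core106 dimerization signal | controls = wells lacking GST-core106 and wells with excess unlabelled core106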
NS3 hel confirm: HCV NS3 helicase inhibitors, retest, confirmation, biochemical, Cy5 molecular beacon fluorescence, triplicate; shares compounds with HCV NS3 hel inh; NS3 helicase DNA unwinding; inhibition, % at 10.9 µM; 1,600 compounds, 31% hits; AID 1943, 2009;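 active = inhibition above the mean of all tested compounds plus 3 SD, cutoff set per campaign, cut at about 36% in these data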
DNA FID counter: compounds displacing fluorescent DNA intercalator, artefact control for HCV NS3 helicase inhibitor project, biochemical, FID fluorescence, triplicate; shares compounds with HCV NS3 hel inh; DNA fluorescent intercalator displacement; inhibition, % at 7.9 µM; 1,600 compounds, 4% hits; AID 1945, 2009; in the data active = inhibition above about 37%;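 also: 0% = vehicle and 100% = reference compound; higher means more displacement of ethidium bromide from the DNA hairpin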
FID counter DR: compounds displacing fluorescent intercalator from DNA, dose response, counter-screen for HCV NS3 helicase inhibitor project, biochemical, fluorescence; 120 tested, under 10 active; shares compounds with HCV NS3 hel inh; AID 2172, 2009; IC50, µM; fluorescent intercalator displacement from DNA; call rule not given here
Starred values were filed as active, the others as inactive.

What do the screens show for `Cc1ccccc1NC(=O)CSc1nnc(-c2ccco2)c(-c2ccco2)n1`?
HCV NS3 hel inh: 40.7*; ZTA counter: 9.6; EBNA-1 inh: 2.6; HCV core dimer: 45.4; NS3 hel confirm: 51.3*; DNA FID counter: -8.4; FID counter DR: >79.4

What do the screens show for `Cc1noc(NS(=O)(=O)c2ccc(NC(=O)Cc3ccc([N+](=O)[O-])cc3)cc2)c1C`?
HCV NS3 hel inh: 41.6*; ZTA counter: -9.2; EBNA-1 inh: 0.2; HCV core dimer: 34.6; NS3 hel confirm: 29.2; DNA FID counter: -13.6

What do the screens show for `CSc1nnc(-c2ccco2)c(-c2ccco2)n1`?
HCV NS3 hel inh: 37.5*; ZTA counter: 1.9; EBNA-1 inh: 10.1; HCV core dimer: 15.7; NS3 hel confirm: 25.0; DNA FID counter: 14.3

What do the screens show for `O=c1c2cc(Br)ccc2nc(-c2ccc(Cl)cc2)n1O`?
HCV NS3 hel inh: 36.6*; ZTA counter: -16.4; EBNA-1 inh: 3.4; HCV core dimer: -5.0; NS3 hel confirm: 40.2*; DNA FID counter: 8.6

Results for Cc1cccc(C)c1Nc1nnc(SC/C(O)=C(\C#N)c2nc3ccccc3[nH]2)s1 ?
HCV NS3 hel inh: 12.7; ZTA counter: 2.8; EBNA-1 inh: -3.0; HCV core dimer: 27.6

What do the screens show for `Cc1cc(C)nc(SCCn2c(N3CCOCC3)nc3c2c(=O)[nH]c(=O)n3C)n1`?
HCV NS3 hel inh: 6.0; ZTA counter: 5.2; EBNA-1 inh: 9.7; HCV core dimer: 0.0

Results for Cc1ccc(-c2nc3c(Cl)cc(Cl)cc3c(=O)n2O)cc1 ?
HCV NS3 hel inh: 36.0*; ZTA counter: -8.6; EBNA-1 inh: -12.0; HCV core dimer: 2.0; NS3 hel confirm: 61.9*; DNA FID counter: -3.0

Results for C=CCn1c(SCC(=O)N2CCOCC2)nc2scc(-c3ccco3)c2c1=O ?
HCV NS3 hel inh: 15.1; ZTA counter: 0.5; EBNA-1 inh: 3.8; HCV core dimer: 15.2

Results for Cc1ccc(C(=O)N/N=C\c2ccc(Br)o2)o1 ?
HCV NS3 hel inh: -0.5; ZTA counter: -8.2; EBNA-1 inh: -6.2; HCV core dimer: -1.7

Results for COC(=O)c1ccc(NC(=O)CSc2ccc(-c3ccccn3)nn2)cc1 ?
HCV NS3 hel inh: -6.9; ZTA counter: 8.5; EBNA-1 inh: -8.8; HCV core dimer: -4.9

What do the screens show for `COc1cccc(NC(=O)COc2cc(O)c3c(c2)OC(C)(C)CC3=O)c1`?
HCV NS3 hel inh: 83.1*; ZTA counter: -5.2; EBNA-1 inh: 5.0; HCV core dimer: 11.0; NS3 hel confirm: -14.6; DNA FID counter: -20.1

How did Cc1cc(C)c(C(=O)N(CCN(C)C)CC2CCCN(Cc3ccccc3F)C2)o1 (stereo not drawn) do in these assays?
HCV NS3 hel inh: -17.8; ZTA counter: 6.9; EBNA-1 inh: -2.9; HCV core dimer: -11.1

How did CCCCn1nc2cc(C(=O)NCc3ccccc3)ccc2c1OCC do in these assays?
HCV NS3 hel inh: 3.3; ZTA counter: -6.8; EBNA-1 inh: 3.5; HCV core dimer: 3.8

What do the screens show for `CCOc1ccc(/C=C2\SC(=S)N(C(C(=O)O)c3ccccc3)C2=O)cc1OC` (stereo not drawn)?
HCV NS3 hel inh: 28.2; ZTA counter: 5.8; EBNA-1 inh: 4.3; HCV core dimer: 6.0

How did O=C(O)/C(CC(=O)c1ccc(Cl)cc1)=N/Nc1ccc([N+](=O)[O-])cc1[N+](=O)[O-] do in these assays?
HCV NS3 hel inh: 37.6*; ZTA counter: 5.6; EBNA-1 inh: 2.2; HCV core dimer: 18.1; NS3 hel confirm: 52.4*; DNA FID counter: 55.5*

Results for COc1ccccc1NC(=O)c1ccc(NC(=O)CN(C)Cc2ccccc2F)cc1 ?
HCV NS3 hel inh: -6.9; ZTA counter: -7.7; EBNA-1 inh: -1.4; HCV core dimer: 3.3

How did NC(=O)c1ccc2c(=O)c(O)c(-c3cc(Cl)c(N)c(Cl)c3)[nH]c2c1 do in these assays?
HCV NS3 hel inh: 38.5*; ZTA counter: 2.8; EBNA-1 inh: 13.3; HCV core dimer: -3.3; NS3 hel confirm: 5.9; DNA FID counter: 11.9

How did O=C(N/N=C/C=C/c1ccco1)/C(=C/c1ccccc1)NC(=O)c1ccccc1 do in these assays?
HCV NS3 hel inh: 36.5*; ZTA counter: 5.6; EBNA-1 inh: 10.6; HCV core dimer: 47.4*; NS3 hel confirm: 53.9*; DNA FID counter: 6.1

How did CCOC(=O)c1ccc(N(CC(=O)NC2CCCCC2)C(=O)CNC(=O)c2ccco2)cc1 do in these assays?
HCV NS3 hel inh: 3.3; ZTA counter: -18.6; EBNA-1 inh: -6.3; HCV core dimer: -3.1

Results for Clc1cccc(Cl)c1C1Nc2cccc3cccc(c23)N1 ?
HCV NS3 hel inh: 74.8*; ZTA counter: -19.5; EBNA-1 inh: 4.1; HCV core dimer: 37.0; NS3 hel confirm: -33.1; DNA FID counter: 20.5

How did CCN(CC)CCN(Cc1cc2ccc(C)cc2[nH]c1=O)C(=O)Nc1ccc(Cl)cc1 do in these assays?
HCV NS3 hel inh: -18.5; ZTA counter: -0.8; EBNA-1 inh: -21.5; HCV core dimer: -3.6

How did COc1ccccc1NC(=O)Cn1nnc(-c2ccccc2NC(=O)c2cccs2)n1 do in these assays?
HCV NS3 hel inh: 2.5; ZTA counter: -23.5; EBNA-1 inh: -7.0; HCV core dimer: 1.9

What do the screens show for `CC(C)C(C)(C#N)NC(=O)CSc1nc2scc(-c3ccco3)c2c(=O)n1-c1ccccc1` (stereo not drawn)?
HCV NS3 hel inh: 36.4*; ZTA counter: 6.1; EBNA-1 inh: 4.5; HCV core dimer: 37.6; NS3 hel confirm: 105.2*; DNA FID counter: 4.4; FID counter DR: >79.4

What do the screens show for `CCCCOc1ccc(C(=O)NCC(=O)NCC(c2ccc(F)cc2)N2CCOCC2)cc1` (stereo not drawn)?
ZTA counter: -10.6; EBNA-1 inh: -10.7; HCV core dimer: -5.0

What do the screens show for `COc1ccc(-c2nn(CCC(=O)O)cc2/C=C/C(=O)O)cc1[N+](=O)[O-]`?
HCV NS3 hel inh: -1.5; ZTA counter: -0.3; EBNA-1 inh: 3.4; HCV core dimer: 6.1

How did CSc1ccc(/C=N/Nc2cccc(C(=O)O)c2)cc1 do in these assays?
HCV NS3 hel inh: 38.0*; NS3 hel confirm: 76.3*; DNA FID counter: -5.2

How did CCCn1c(N)c(N(CCOC)C(=O)CSc2cc(C)c3cccc(C)c3n2)c(=O)[nH]c1=O do in these assays?
ZTA counter: -0.2
